The target of one series is Coagulation factor X (Homo sapiens, UniProt P00742). Description: Inhibitory potency was measured against human coagulation factor X.
A further series has as its target Prothrombin (Homo sapiens, UniProt P00734). Nature of the series: Inhibitory potency was measured against human thrombin. Put shortly:
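Purified human thrombin (16 nM final) was assayed chromogenically with S-2302 (300 μM final) in 50 mM Tris-HCl pH 7.5, 150 mM NaCl, 2.5 mM CaCl2, 0.1% PEG 6000 at room temperature. Varying inhibitor concentrations were tested at a substrate level equal to Km, assuming a competitive mechanism, to derive Ki.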

The target in the next series is T1, Serine protease 1 (Bos taurus, UniProt P00760).
T1 sequence (P00760 whole entry): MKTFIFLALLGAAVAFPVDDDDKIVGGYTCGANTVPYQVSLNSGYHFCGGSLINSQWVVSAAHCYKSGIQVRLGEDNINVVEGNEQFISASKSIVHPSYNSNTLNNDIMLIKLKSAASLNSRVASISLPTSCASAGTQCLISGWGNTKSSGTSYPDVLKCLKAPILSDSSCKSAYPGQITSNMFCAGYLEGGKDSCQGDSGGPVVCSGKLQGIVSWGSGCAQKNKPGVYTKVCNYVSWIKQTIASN
Nature of the series: Inhibitory potency was measured against bovine trypsin.

A short description of series [1]: Inhibitor plasma concentration was measured in dogs on 10 mg/kg oral dosing after 1 hr administration; uM. The class given is ADME, organism-based, Canis lupus familiaris. The arrangement: dose 10 mg/kg, route oral. The conditions noted are these: dog. The method, boiled down: (§1)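 Conscious beagles (10–16 kg) were given 10 mg/kg by oral gavage as homogeneous solutions in aqueous acid (n = 3). Plasma inhibitor concentrations were measured at the stated times by an ex vivo FXa inhibition activity assay. For ester/acid pairs, the value is the total ester plus acid concentration.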

Series [2] is described as follows: Inhibitor plasma concentration was measured in dogs on 10 mg/kg oral dosing after 2 hr administration; uM. The class given is ADME, organism-based, Canis lupus familiaris. The arrangement: dose 10 mg/kg, route oral. Particulars: dog. The method, boiled down:
as §1

Series [3] in a line: Prothrombin time concentration to give a 2-fold extension activity against pooled lyophilized human plasma. The class given is functional. Put shortly:
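Prothrombin time was measured in pooled lyophilized human plasma with Thromboplastin IS on an automated coagulation analyzer. The value is the inhibitor concentration that doubles PT.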

Series [4] in a line: Inhibitor plasma concentration was measured in dogs on 10 mg/kg oral dosing after 4 hr administration; uM. The class given is ADME, organism-based, Canis lupus familiaris. The arrangement: dose 10 mg/kg, route oral. The conditions noted are these: dog. Put shortly:
as §1

Series [5] in a line: plasma concentration was measured against the Nonhuman primates (baboon) using FXa inhibition assay after 1 hr; uM. The class given is ADME, organism-based, Papio. The method, boiled down:
(§2)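 Baboons received a 10 mg/kg oral dose in 1.5% carboxymethylcellulose plus 1% Tween 80 via nasogastric tube (2–4 animals per compound). Plasma inhibitor concentration was determined at the stated times by FXa inhibition assay.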

Series [6] in a line: plasma concentration was measured against the Nonhuman primates (baboon) using FXa inhibition assay after 2 hr; uM. The class given is ADME, organism-based, Papio. Put shortly: as §2
Series [7] is described as follows: plasma concentration was measured against the Nonhuman primates (baboon) using FXa inhibition assay after 3 hr; uM. It counts as ADME, organism-based, Papio. The method, boiled down: as §2
The nature of series [8]: plasma concentration was measured against the Nonhuman primates (baboon) using FXa inhibition assay after 4 hr; uM. The class given is ADME, organism-based, Papio. The method, boiled down:
as §2

Series [9] can be described thus: plasma concentration was measured against the Nonhuman primates (baboon) using FXa inhibition assay after 6 h; uM. The class given is ADME, organism-based, Papio. The method, boiled down: as §2
The nature of series [10]: plasma concentration was measured against the Nonhuman primates (cynomolgus monkey) using HPLC after 1 hr; uM.

Coagulation factor X, sequence (P00742 41-179 limits assumed): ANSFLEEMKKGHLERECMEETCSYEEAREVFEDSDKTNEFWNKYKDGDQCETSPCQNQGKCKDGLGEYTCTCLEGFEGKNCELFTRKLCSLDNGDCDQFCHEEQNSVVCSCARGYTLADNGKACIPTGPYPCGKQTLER
Coagulation factor X, sequence (P00742 235-488 limits assumed): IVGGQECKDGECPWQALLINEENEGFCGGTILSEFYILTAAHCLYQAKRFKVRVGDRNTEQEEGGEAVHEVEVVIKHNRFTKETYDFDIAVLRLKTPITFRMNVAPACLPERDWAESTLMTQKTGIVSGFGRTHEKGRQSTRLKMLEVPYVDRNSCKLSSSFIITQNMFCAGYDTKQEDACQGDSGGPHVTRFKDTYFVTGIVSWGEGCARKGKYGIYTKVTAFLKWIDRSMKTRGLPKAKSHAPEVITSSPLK

One may read the Ki as the dissociation constant of the complex between target and ligand, obtained from inhibition or displacement. The low end stands for tighter binding, the high end for weaker binding. As for `COc1ccc(C(=N)N)cc1Oc1nc(Oc2cccc(C(=O)N(C)C)c2)c(F)c(C)c1F`, the inhibitory constant (Ki) is 740 nM on Coagulation factor X, greater than 5000 nM at Prothrombin and 4300 nM on Serine protease 1.

For `CCOC(=O)CN(C)c1c(F)c(Oc2cccc(C3=NCCN3C)c2)nc(Oc2cc(C(=N)N)ccc2O)c1F`, in series [1], the concentration at 1 h was 200 nM. In [2], this compound returned a concentration at 2 h of 200 nM. Moreover, the inhibition constant Ki came to 0.26 nM on Coagulation factor X, 630 nM at Prothrombin and 240 nM on Serine protease 1. In series [3], this compound returned a PT extension of 630 nM. This compound also showed a concentration at 4 h in series [4] of 100 nM.

For `N=C(N)c1ccc(/C=C2/CCCC/C(=C/c3ccc(C(=N)N)cc3)C2=O)cc1`, the values for the inhibitory constant (Ki) at Coagulation factor X and at Serine protease 1 were 0.66 nM and 33 nM, respectively.

With `Cc1c(F)c(Oc2cccc(C(=O)N(C)C)c2)nc(Oc2cc(C(=N)N)ccc2N)c1F`, the Ki on Coagulation factor X amounted to 14 nM; on Prothrombin it was 2300 nM; at Serine protease 1, 550 nM.

Regarding `N=C(N)c1cccc(Oc2cccc(Oc3cccc(C(=N)N)c3)n2)c1`, the figures for the Ki at Coagulation factor X, on Prothrombin and at Serine protease 1 were 53 nM, 14000 nM and 1100 nM, respectively.

`Cc1c(F)c(Oc2cccc(C(=N)N)c2)nc(Oc2cccc(N(C)C)c2)c1F`: the Ki was found to be 160 nM on Coagulation factor X, 2600 nM at Prothrombin and 1900 nM on Serine protease 1.

Regarding `Cn1ccnc1-c1cccc(Oc2cc(C(=O)O)cc(Oc3cc(C(=N)N)ccc3O)n2)c1`, the Ki at Coagulation factor X worked out at 9 nM; at Prothrombin, 180 nM; at Serine protease 1, 660 nM.

As to `CCOC(=O)[C@@H]1C[C@@H](Oc2c(F)c(Oc3cccc(C(=O)N(C)C)c3)nc(Oc3cc(C(=N)N)ccc3O)c2F)CN1`, the concentration at 1 h in series [1] was 300 nM. In series [2], this compound yielded a concentration at 2 h of 200 nM. Moreover, the Ki came to 0.71 nM at Coagulation factor X, 280 nM at Prothrombin and 740 nM at Serine protease 1. Also, the PT extension in [3] was found to be 1400 nM. This compound also returned a concentration at 4 h in [4] of 100 nM.

Consider `CN(C)C(=O)c1cccc(Oc2nc(Oc3cc(C(=N)N)ccc3O)c(F)c(OC3CCN(CC(=O)O)CC3)c2F)c1`, for which the concentration at 1 h in series [1] is 300 nM. The concentration at 2 h in series [2] was 100 nM. Also, the values for the Ki at Coagulation factor X, on Prothrombin and at Serine protease 1 were 0.65 nM, 192 nM and 770 nM, respectively. In [3], this compound came in with a PT extension of 850 nM.

Consider `N=C(N)c1ccc(Oc2nc(Oc3ccc(C(=N)N)cc3)c(Cl)cc2Cl)cc1`, for which the Ki on Coagulation factor X was 620 nM; on Prothrombin, 1400 nM; on Serine protease 1, 2700 nM.

With `Cc1c(F)c(Oc2cccc(C(=N)N)c2)nc(Oc2cccc(C(=N)N)c2)c1F`, the Ki on Coagulation factor X was 13 nM; at Prothrombin it was 22000 nM; at Serine protease 1 it was 810 nM.

As for `CN1CCN=C1c1cccc(Oc2cc(C(=O)O)cc(Oc3cc(C(=N)N)ccc3O)n2)c1`, the inhibitory constant (Ki) at Coagulation factor X worked out at 2.4 nM; at Prothrombin, 810 nM; at Serine protease 1 it was 220 nM.

With `N=C(N)c1ccc(Oc2cccc(Oc3ccc(C(=N)N)cc3)n2)cc1`, the Ki on Coagulation factor X came to 400 nM; on Prothrombin it was 550 nM; on Serine protease 1 it was 2800 nM.

Regarding `N=C(N)c1ccc(O)c(Oc2cc(C(=O)O)cc(Oc3cccc(C4=NCCN4)c3)n2)c1`, the Ki at Coagulation factor X is 85 nM; at Prothrombin, greater than 5000 nM; at Serine protease 1, 1400 nM.

As for `CN(C)C(=O)c1cccc(Oc2cc(C(=O)O)cc(Oc3cc(C(=N)N)ccc3O)n2)c1`, the Ki on Coagulation factor X was found to be 3.9 nM; at Prothrombin, 1100 nM; at Serine protease 1 it was 300 nM.

As to `N=C(N)c1cccc(Oc2nc(Oc3cccc(C(=N)N)c3)c(F)cc2F)c1`, the figures for the Ki on Coagulation factor X, on Prothrombin and on Serine protease 1 were 24 nM, 37000 nM and 1200 nM, respectively.

Regarding `CCOC(=O)[C@@H]1C[C@@H](Oc2c(F)c(Oc3cccc(C4=NCCN4C)c3)nc(Oc3cc(C(=N)N)ccc3O)c2F)CN1`, the concentration at 1 h turned out to be 200 nM in series [5] and 3500 nM in series [1]. For the same compound, the concentration at 2 h in series [6] was 300 nM; in series [2], 3400 nM. This compound yielded a concentration at 3 h in series [7] of 600 nM. In addition, the concentration at 4 h in [8] came to 500 nM; in series [4] it was 2600 nM. This compound showed a concentration at 6 h in series [9] of 300 nM. For the same compound, the figures for the Ki at Coagulation factor X, at Prothrombin and on Serine protease 1 were 0.43 nM, 140 nM and 330 nM, respectively. The PT extension in series [3] came out at 300 nM.

Regarding `Cc1c(F)c(Oc2cccc(C(=N)N)c2)nc(Oc2cccc(C(N)=O)c2)c1F`, the inhibition constant (Ki) at Coagulation factor X is 280 nM; at Prothrombin it was greater than 5000 nM; on Serine protease 1 it was greater than 5000 nM.

Turning to `CNC(=O)c1cccc(Oc2nc(Oc3cccc(C(=N)N)c3)c(F)c(C)c2F)c1`, the inhibitory constant (Ki) on Coagulation factor X turned out to be 1300 nM.

Take `N=C(N)c1cccc(Oc2cc(C(=O)O)cc(Oc3cccc(C(=N)N)c3)n2)c1`: the inhibition constant (Ki) on Coagulation factor X was found to be 59 nM; on Prothrombin, 27000 nM; on Serine protease 1, 570 nM.

Take `Cc1c(F)c(Oc2ccccc2)nc(Oc2cccc(C(=N)N)c2)c1F`: the Ki at Coagulation factor X and on Prothrombin was greater than 5000 nM each time.

As for `N=C(N)c1cccc(Oc2nc(Oc3cccc(C(=N)N)c3)c(Cl)cc2Cl)c1`, the inhibitory constant (Ki) at Coagulation factor X was 130 nM; at Prothrombin, greater than 5000 nM; at Serine protease 1 it was 2100 nM.

As to `N=C(N)c1ccc(O)c(Oc2cc(C(=O)O)cc(Oc3cccc(-n4ccnc4)c3)n2)c1`, the Ki came to 26 nM on Coagulation factor X, 1400 nM on Prothrombin and 1200 nM at Serine protease 1.

Take `N=C(N)c1ccc(Oc2cccc(Oc3cccc(C(=N)N)c3)n2)cc1`: the results for the Ki on Coagulation factor X, at Prothrombin and on Serine protease 1 were 130 nM, 1200 nM and 1900 nM, respectively.

In [1], `CN(C)C(=O)c1cccc(Oc2nc(Oc3cc(C(=N)N)ccc3O)c(F)c(N(C)CC(=O)O)c2F)c1` showed a concentration at 1 h of 300 nM. In addition, the concentration at 2 h in series [2] was 400 nM. In addition, the Ki at Coagulation factor X was found to be 0.41 nM; on Prothrombin it was 4500 nM; on Serine protease 1 it was 1100 nM. In series [3], this compound had a PT extension of 1000 nM.

In [1], `CN1CCN=C1c1cccc(Oc2nc(Oc3cc(C(=N)N)ccc3O)c(F)c(O[C@H]3CN[C@H](C(=O)O)C3)c2F)c1` showed a concentration at 1 h of 3200 nM. This compound returned a concentration at 2 h in series [2] of 2200 nM. Also, the results for the inhibition constant Ki on Coagulation factor X, on Prothrombin and on Serine protease 1 were 0.33 nM, 250 nM and 310 nM, respectively. The compound also registered a PT extension in series [3] of 670 nM. Besides, in [4], the concentration at 4 h amounted to 800 nM.

Take `CN1CCN=C1c1cccc(Oc2nc(Oc3cc(C(=N)N)ccc3O)c(F)c(OC3CCN(CC(=O)O)CC3)c2F)c1`: the concentration at 1 h is 100 nM in [5], 5500 nM in series [1] and 100 nM in series [10]. In addition, the concentration at 3 h in [7] came out at 100 nM. The concentration at 4 h in series [8] came to 200 nM; in series [4] it was 1200 nM. For the same compound, the concentration at 6 h in series [9] stood at 700 nM. In series [2], the concentration at 2 h turned out to be 3800 nM. The inhibition constant Ki is 0.24 nM on Coagulation factor X, 125 nM at Prothrombin and 330 nM on Serine protease 1. Also, in series [3], the PT extension came to 220 nM.

Turning to `Cc1c(F)c(Oc2cccc(C(=N)N)c2)nc(Oc2cccc(C(=O)N(C)C)c2)c1F`, the Ki at Coagulation factor X came out at 80 nM; on Prothrombin it was 15000 nM; on Serine protease 1, 2700 nM.

Turning to `Cc1c(F)c(Oc2cccc(CN(C)C)c2)nc(Oc2cccc(C(=N)N)c2)c1F`, the Ki on Coagulation factor X stood at 640 nM; at Prothrombin, 22000 nM.

`CCOC(=O)CN1CCC(Oc2c(F)c(Oc3cccc(C4=NCCN4C)c3)nc(Oc3cc(C(=N)N)ccc3O)c2F)CC1`: the concentration at 1 h in [1] is 300 nM. In series [2], this compound showed a concentration at 2 h of 300 nM. Also, the Ki stood at 0.31 nM at Coagulation factor X, 190 nM at Prothrombin and 300 nM at Serine protease 1. In series [3], the PT extension is reported as 240 nM. This compound showed a concentration at 4 h in series [4] of 200 nM.

As to `Cc1c(F)c(Oc2cccc(C(=O)N(C)C)c2)nc(Oc2cc(C(=N)N)ccc2O)c1F`, the Ki at Prothrombin and at Serine protease 1 was 1100 nM each time.
